Results taken from ChEMBL document CHEMBL3112490, “Ionic liquid mediated synthesis of mono- and bis-spirooxindole-hexahydropyrrolidines as cholinesterase inhibitors and their molecular docking studies” (Bioorg Med Chem, 2014).

Columns and labels:
[1] = Selectivity ratio of IC50 for equine serum BChE to IC50 for AChE (unknown origin)
[2] = Selectivity index, ratio of IC50 for AChE (unknown origin) to IC50 for equine serum BChE
Cholinesterase [3] = biological target: T1, Cholinesterase (Equus caballus, UniProt P81908); experiment: Inhibition of equine serum BChE using S-butyrylthiocholine chloride as substrate preincubated for 15 mins followed by substrate addition by Ellman's method
In short: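 Modified Ellman assay with equine serum BChE in 0.1 M sodium phosphate, pH 8. Enzyme preincubated with sample (DMSO, 1% final) for 15 min at 25 °C. DTNB (10 mM stock) then added, followed by S-butyrylthiocholine chloride (14 mM stock). Triplicates, blank-corrected; % inhibition calculated relative to control.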

Acetylcholinesterase [4] = biological target: T2, Acetylcholinesterase (Homo sapiens, UniProt P22303); experiment: Inhibition of AChE (unknown origin) using acetylthiocholine iodide as substrate preincubated for 15 mins followed by substrate addition by Ellman's method
Acetylcholinesterase [5] = biological target: T2, Acetylcholinesterase; experiment: Competitive inhibition of AChE (unknown origin) using acetylthiocholine iodide as substrate by Dixon plot analysis
In short: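 Ellman kinetics on AChE, added as a 0.09 units/mL solution, in pH 8 phosphate buffer with a 15 min 25 °C preincubation. Inhibitor at 0, 0.70 and 1.40 µM; acetylthiocholine iodide at 1, 2, 4 and 8 mM; DTNB detection at 412 nm. Mode, Km and Vmax from Lineweaver–Burk plots; Ki from Dixon plot.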

Cholinesterase [6] = biological target: T1, Cholinesterase; experiment: Mixed-type inhibition of equine serum BChE using S-butyrylthiocholine chloride as substrate by Dixon plot analysis
In short: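 Equine serum BChE run in the same Ellman kinetic format, pH 8, with a 15 min 25 °C preincubation. Inhibitor at 0, 0.90 and 1.81 µM; S-butyrylthiocholine chloride at 1, 2, 4 and 8 mM; read at 412 nm. Inhibition mode, Km and Vmax taken from Lineweaver–Burk plots; Ki from Dixon plot.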

T2 sequence (P22303 whole entry): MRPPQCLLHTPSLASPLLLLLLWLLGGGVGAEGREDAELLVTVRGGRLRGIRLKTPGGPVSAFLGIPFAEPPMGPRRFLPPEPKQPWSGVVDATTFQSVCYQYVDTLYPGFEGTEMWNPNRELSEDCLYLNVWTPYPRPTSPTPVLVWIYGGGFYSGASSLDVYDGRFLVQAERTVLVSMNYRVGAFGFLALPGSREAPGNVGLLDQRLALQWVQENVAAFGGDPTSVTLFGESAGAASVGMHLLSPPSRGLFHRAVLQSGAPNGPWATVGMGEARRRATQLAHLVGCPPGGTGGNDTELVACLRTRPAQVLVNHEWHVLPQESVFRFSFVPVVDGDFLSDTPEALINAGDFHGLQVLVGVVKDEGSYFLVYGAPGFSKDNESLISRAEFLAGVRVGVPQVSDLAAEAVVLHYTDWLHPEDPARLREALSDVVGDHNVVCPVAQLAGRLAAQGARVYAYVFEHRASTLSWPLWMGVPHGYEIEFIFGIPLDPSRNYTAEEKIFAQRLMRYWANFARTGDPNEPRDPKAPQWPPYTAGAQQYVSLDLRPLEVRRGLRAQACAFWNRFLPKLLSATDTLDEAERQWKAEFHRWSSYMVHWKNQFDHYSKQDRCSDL
T1 sequence (P81908 whole entry): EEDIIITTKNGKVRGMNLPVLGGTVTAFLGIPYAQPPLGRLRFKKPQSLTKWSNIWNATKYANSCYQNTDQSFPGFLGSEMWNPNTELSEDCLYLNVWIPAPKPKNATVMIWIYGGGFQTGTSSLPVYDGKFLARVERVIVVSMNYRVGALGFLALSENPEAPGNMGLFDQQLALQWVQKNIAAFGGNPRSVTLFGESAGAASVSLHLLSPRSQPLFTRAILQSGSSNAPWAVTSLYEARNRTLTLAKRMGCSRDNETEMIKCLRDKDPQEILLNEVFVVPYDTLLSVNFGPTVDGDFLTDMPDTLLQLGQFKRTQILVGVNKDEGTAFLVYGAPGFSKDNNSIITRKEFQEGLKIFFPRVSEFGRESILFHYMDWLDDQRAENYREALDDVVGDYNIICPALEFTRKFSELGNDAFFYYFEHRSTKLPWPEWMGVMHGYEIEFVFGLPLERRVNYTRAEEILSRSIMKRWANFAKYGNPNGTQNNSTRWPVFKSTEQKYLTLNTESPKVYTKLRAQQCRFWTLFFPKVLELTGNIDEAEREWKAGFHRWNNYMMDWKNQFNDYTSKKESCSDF

| Structure (SMILES) | Ratio IC50 [1] | Ratio IC50 [2] | IC50 (Cholinesterase [3]) [µM] | IC50 (Acetylcholinesterase [4]) [µM] | Ki (Acetylcholinesterase [5]) [nM] | Ki (Cholinesterase [6]) [µM] |
| --- | --- | --- | --- | --- | --- | --- |
| C=CC(=O)N1C/C(=C\c2ccc(C)cc2)C(=O)[C@@]2(C1)[C@H](c1ccc(C)cc1)CN(C)[C@]21C(=O)Nc2ccccc21 (racemic) | 1.24 | 0.81 | 9.28 | 7.49 |  |  |
| C=CC(=O)N1C/C(=C\c2cccc3ccccc23)C(=O)[C@@]2(C1)[C@H](c1cccc3ccccc13)CN(C)[C@]21C(=O)Nc2ccccc21 (racemic) | 1.17 | 0.86 | 8.85 | 7.59 |  |  |
| C=CC(=O)N1C/C(=C\c2ccccc2OC)C(=O)[C@@]2(C1)[C@H](c1ccccc1OC)CN(C)[C@]21C(=O)Nc2ccccc21 (racemic) | 1.03 | 0.97 | 4.22 | 4.1 |  |  |
| CN1CC[C@@H](C(=O)N2C/C(=C\c3ccccc3F)C(=O)[C@@]3(C2)[C@H](c2ccccc2F)CN(C)[C@]32C(=O)Nc3ccccc32)[C@@]12C(=O)Nc1ccccc12 (racemic) | 1.2 | 0.83 | 7.44 | 6.18 |  |  |
| C=CC(=O)N1C/C(=C\c2ccc(Cl)cc2Cl)C(=O)[C@@]2(C1)[C@H](c1ccc(Cl)cc1Cl)CN(C)[C@]21C(=O)Nc2ccccc21 (racemic) | 0.87 | 1.15 | 5.32 | 6.14 |  |  |
| C=CC(=O)N1C/C(=C\c2ccccc2Cl)C(=O)[C@@]2(C1)[C@H](c1ccccc1Cl)CN(C)[C@]21C(=O)Nc2ccccc21 (racemic) | 0.82 | 1.22 | 4.2 | 5.12 |  |  |
| C=CC(=O)N1C/C(=C\c2ccccc2C)C(=O)[C@@]2(C1)[C@H](c1ccccc1C)CN(C)[C@]21C(=O)Nc2ccccc21 (racemic) | 0.97 | 1.03 | 3.86 | 3.97 |  |  |
| C=CC(=O)N1C/C(=C\c2ccc(Cl)cc2)C(=O)[C@@]2(C1)[C@H](c1ccc(Cl)cc1)CN(C)[C@]21C(=O)Nc2ccccc21 (racemic) | 0.81 | 1.24 | 6.77 | 8.4 |  |  |
| C=CC(=O)N1C/C(=C\c2ccc(F)cc2)C(=O)[C@@]2(C1)[C@H](c1ccc(F)cc1)CN(C)[C@]21C(=O)Nc2ccccc21 (racemic) | 0.43 | 2.3 | 3.39 | 7.8 |  |  |
| COc1ccccc1/C=C1\CN(C(=O)[C@@H]2CCN(C)[C@]23C(=O)Nc2ccccc23)C[C@]2(C1=O)[C@H](c1ccccc1OC)CN(C)[C@]21C(=O)Nc2ccccc21 (racemic) | 2.2 | 0.45 | 10.4 | 4.73 |  |  |
| C=CC(=O)N1C/C(=C\c2cccc([N+](=O)[O-])c2)C(=O)[C@@]2(C1)[C@H](c1cccc([N+](=O)[O-])c1)CN(C)[C@]21C(=O)Nc2ccccc21 (racemic) | 1.45 | 0.69 | 7.74 | 5.34 |  |  |
| CN1CC[C@@H](C(=O)N2C/C(=C\c3ccc(F)cc3)C(=O)[C@@]3(C2)[C@H](c2ccc(F)cc2)CN(C)[C@]32C(=O)Nc3ccccc32)[C@@]12C(=O)Nc1ccccc12 (racemic) | 3.33 | 0.3 | 7.82 | 2.35 | 2010 |  |
| CN1CC[C@@H](C(=O)N2C/C(=C\c3ccccc3Cl)C(=O)[C@@]3(C2)[C@H](c2ccccc2Cl)CN(C)[C@]32C(=O)Nc3ccccc32)[C@@]12C(=O)Nc1ccccc12 (racemic) | 1.81 | 0.55 | 9.38 | 5.19 |  |  |
| CN1CC[C@@H](C(=O)N2C/C(=C\c3ccc(Cl)cc3)C(=O)[C@@]3(C2)[C@H](c2ccc(Cl)cc2)CN(C)[C@]32C(=O)Nc3ccccc32)[C@@]12C(=O)Nc1ccccc12 (racemic) | 1.54 | 0.65 | 9.44 | 6.14 |  |  |
| C=CC(=O)N1C/C(=C\c2ccccc2)C(=O)[C@@]2(C1)[C@H](c1ccccc1)CN(C)[C@]21C(=O)Nc2ccccc21 (racemic) | 0.86 | 1.16 | 7.52 | 8.74 |  |  |
| Cc1ccccc1/C=C1\CN(C(=O)[C@@H]2CCN(C)[C@]23C(=O)Nc2ccccc23)C[C@]2(C1=O)[C@H](c1ccccc1C)CN(C)[C@]21C(=O)Nc2ccccc21 (racemic) | 1.33 | 0.75 | 12.5 | 9.43 |  |  |
| Cc1ccc(/C=C2\CN(C(=O)[C@@H]3CCN(C)[C@]34C(=O)Nc3ccccc34)C[C@]3(C2=O)[C@H](c2ccc(C)cc2)CN(C)[C@]32C(=O)Nc3ccccc32)cc1 (racemic) | 1.47 | 0.68 | 11.3 | 7.67 |  |  |
| CN1CC[C@@H](C(=O)N2C/C(=C\c3cccc4ccccc34)C(=O)[C@@]3(C2)[C@H](c2cccc4ccccc24)CN(C)[C@]32C(=O)Nc3ccccc32)[C@@]12C(=O)Nc1ccccc12 (racemic) | 3.88 | 0.26 | 19.1 | 4.93 |  |  |
| C=CC(=O)N1C/C(=C\c2ccccc2F)C(=O)[C@@]2(C1)[C@H](c1ccccc1F)CN(C)[C@]21C(=O)Nc2ccccc21 (racemic) | 0.47 | 2.14 | 3.21 | 6.88 |  | 6.76 |
| CN1CC[C@@H](C(=O)N2C/C(=C\c3ccccc3)C(=O)[C@@]3(C2)[C@H](c2ccccc2)CN(C)[C@]32C(=O)Nc3ccccc32)[C@@]12C(=O)Nc1ccccc12 (racemic) | 3.55 | 0.28 | 9.34 | 2.63 |  |  |
| CN1CC[C@@H](C(=O)N2C/C(=C\c3ccc(Cl)cc3Cl)C(=O)[C@@]3(C2)[C@H](c2ccc(Cl)cc2Cl)CN(C)[C@]32C(=O)Nc3ccccc32)[C@@]12C(=O)Nc1ccccc12 (racemic) | 4.05 | 0.25 | 17.9 | 4.42 |  |  |
| CN1CC[C@@H](C(=O)N2C/C(=C\c3cccc([N+](=O)[O-])c3)C(=O)[C@@]3(C2)[C@H](c2cccc([N+](=O)[O-])c2)CN(C)[C@]32C(=O)Nc3ccccc32)[C@@]12C(=O)Nc1ccccc12 (racemic) | 5 | 0.2 | 12.3 | 2.47 |  |  |
